Results: ChEMBL document CHEMBL4339195, “Di-aryl Sulfonamide Motif Adds π-Stacking Bulk in Negative Allosteric Modulators of the NMDA Receptor” (ACS Med Chem Lett, 2019)

Experiments:
[1] = target: Glutamate NMDA receptor; Grin1/Grin2c (Rattus norvegicus, UniProt P35439+Q00961); assay: Negative allosteric modulation of recombinant rat GluN1/GluN2C expressed in Xenopus laevis oocytes assessed as inhibition of glutamate/glycine-induced current response at -40 mV holding potential by two-electrode voltage clamp method; assay type: cell-based
How it was run: (§1)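 Oocytes recorded while the drug is co-applied with a maximally effective 100 µM glutamate plus 30 µM glycine. Response is expressed as percent of the glutamate/glycine control. IC50 comes from a Hill fit to the average composite concentration-response curve. 8-16 oocytes from 2-3 frogs per compound and receptor.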

[2] = target: T1, Glutamate NMDA receptor; Grin1/Grin2c (Rattus norvegicus) (UniProt P35439+Q00961); assay: Negative allosteric modulation of recombinant rat GluN1/GluN2C expressed in Xenopus laevis oocytes assessed as inhibition of glutamate/glycine-induced current response at 30 uM at -40 mV holding potential by two-electrode voltage clamp method relative to glutamate/glycine; assay type: cell-based; conditions: values are per cent of control; how it was run: as §1
[3] = target: T1, Glutamate NMDA receptor; Grin1/Grin2c (Rattus norvegicus); assay: Potency index, ratio of NP11999 IC50 to test compound IC50 for negative allosteric modulation of recombinant rat GluN1/GluN2C expressed in Xenopus laevis oocytes assessed as inhibition of glutamate/glycine-induced current response; assay type: cell-based
[4] = target: T2, Ionotropic glutamate receptor NMDA 1/2D (Rattus norvegicus) (UniProt P35439+Q62645); assay: Potency index, ratio of NP11999 IC50 to test compound IC50 for negative allosteric modulation of recombinant rat GluN1/GluN2D expressed in Xenopus laevis oocytes assessed as inhibition of glutamate/glycine-induced current response; assay type: cell-based
[5] = target: T2, Ionotropic glutamate receptor NMDA 1/2D (Rattus norvegicus); assay: Negative allosteric modulation of recombinant rat GluN1/GluN2D expressed in Xenopus laevis oocytes assessed as inhibition of glutamate/glycine-induced current response at 30 uM at -40 mV holding potential by two-electrode voltage clamp method relative to glutamate/glycine; assay type: cell-based; conditions: values are per cent of control; how it was run: as §1
[6] = target: Glutamate NMDA receptor; Grin1/Grin2b (Rattus norvegicus, UniProt P35439+Q00960); assay: Negative allosteric modulation of recombinant rat GluN1/GluN2B expressed in Xenopus laevis oocytes assessed as inhibition of glutamate/glycine-induced current response at -40 mV holding potential by two-electrode voltage clamp method; assay type: cell-based; how it was run: as §1
Sequence of Glutamate NMDA receptor; Grin1/Grin2b (Q00960 whole entry, other chains not shown): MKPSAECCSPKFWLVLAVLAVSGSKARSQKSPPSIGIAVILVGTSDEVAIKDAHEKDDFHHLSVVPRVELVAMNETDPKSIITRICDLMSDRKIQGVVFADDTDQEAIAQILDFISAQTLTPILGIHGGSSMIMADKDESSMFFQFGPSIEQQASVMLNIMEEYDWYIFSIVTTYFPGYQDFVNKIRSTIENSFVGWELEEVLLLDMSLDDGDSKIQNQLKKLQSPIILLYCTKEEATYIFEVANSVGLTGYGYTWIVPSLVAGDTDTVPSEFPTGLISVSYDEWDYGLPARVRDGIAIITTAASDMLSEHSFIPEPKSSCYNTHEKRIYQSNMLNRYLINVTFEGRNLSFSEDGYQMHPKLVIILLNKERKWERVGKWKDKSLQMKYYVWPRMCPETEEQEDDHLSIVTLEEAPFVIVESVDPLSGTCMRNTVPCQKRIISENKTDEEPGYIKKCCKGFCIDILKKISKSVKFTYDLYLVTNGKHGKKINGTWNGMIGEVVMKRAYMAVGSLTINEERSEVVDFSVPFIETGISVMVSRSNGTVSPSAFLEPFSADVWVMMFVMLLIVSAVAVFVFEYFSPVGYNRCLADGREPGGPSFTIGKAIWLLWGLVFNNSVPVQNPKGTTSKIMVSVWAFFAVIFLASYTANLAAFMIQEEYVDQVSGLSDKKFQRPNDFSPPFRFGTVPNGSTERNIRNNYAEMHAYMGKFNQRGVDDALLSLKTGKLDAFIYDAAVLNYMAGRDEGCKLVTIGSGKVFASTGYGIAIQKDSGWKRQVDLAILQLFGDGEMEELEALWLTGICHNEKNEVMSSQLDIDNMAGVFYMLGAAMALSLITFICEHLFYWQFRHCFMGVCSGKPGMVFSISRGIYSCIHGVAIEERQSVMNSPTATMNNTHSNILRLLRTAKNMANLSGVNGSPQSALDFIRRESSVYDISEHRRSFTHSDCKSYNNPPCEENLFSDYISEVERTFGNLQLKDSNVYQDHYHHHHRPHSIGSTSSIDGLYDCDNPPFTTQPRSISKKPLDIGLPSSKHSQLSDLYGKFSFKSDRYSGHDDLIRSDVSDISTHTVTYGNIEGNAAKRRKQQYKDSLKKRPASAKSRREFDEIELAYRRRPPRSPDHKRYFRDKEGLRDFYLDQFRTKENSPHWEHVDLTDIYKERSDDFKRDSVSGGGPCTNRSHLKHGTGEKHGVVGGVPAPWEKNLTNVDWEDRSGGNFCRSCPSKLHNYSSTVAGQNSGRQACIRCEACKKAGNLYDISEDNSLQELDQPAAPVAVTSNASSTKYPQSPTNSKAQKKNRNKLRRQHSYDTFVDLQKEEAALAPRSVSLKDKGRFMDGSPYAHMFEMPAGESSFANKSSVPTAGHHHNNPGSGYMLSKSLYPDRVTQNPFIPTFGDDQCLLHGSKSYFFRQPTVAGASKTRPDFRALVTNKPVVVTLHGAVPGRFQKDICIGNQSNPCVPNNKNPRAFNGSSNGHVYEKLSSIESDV

[7] = target: Glutamate receptor 1 (Rattus norvegicus) (UniProt P19490); assay: Negative allosteric modulation of recombinant rat GluA1 expressed in Xenopus laevis oocytes assessed as inhibition of glutamate-induced current response at 30 uM at -40 mV holding potential by two-electrode voltage clamp method relative to glutamate alone; assay type: cell-based
Sequence of Glutamate receptor 1 (Rattus norvegicus) (P19490 whole entry): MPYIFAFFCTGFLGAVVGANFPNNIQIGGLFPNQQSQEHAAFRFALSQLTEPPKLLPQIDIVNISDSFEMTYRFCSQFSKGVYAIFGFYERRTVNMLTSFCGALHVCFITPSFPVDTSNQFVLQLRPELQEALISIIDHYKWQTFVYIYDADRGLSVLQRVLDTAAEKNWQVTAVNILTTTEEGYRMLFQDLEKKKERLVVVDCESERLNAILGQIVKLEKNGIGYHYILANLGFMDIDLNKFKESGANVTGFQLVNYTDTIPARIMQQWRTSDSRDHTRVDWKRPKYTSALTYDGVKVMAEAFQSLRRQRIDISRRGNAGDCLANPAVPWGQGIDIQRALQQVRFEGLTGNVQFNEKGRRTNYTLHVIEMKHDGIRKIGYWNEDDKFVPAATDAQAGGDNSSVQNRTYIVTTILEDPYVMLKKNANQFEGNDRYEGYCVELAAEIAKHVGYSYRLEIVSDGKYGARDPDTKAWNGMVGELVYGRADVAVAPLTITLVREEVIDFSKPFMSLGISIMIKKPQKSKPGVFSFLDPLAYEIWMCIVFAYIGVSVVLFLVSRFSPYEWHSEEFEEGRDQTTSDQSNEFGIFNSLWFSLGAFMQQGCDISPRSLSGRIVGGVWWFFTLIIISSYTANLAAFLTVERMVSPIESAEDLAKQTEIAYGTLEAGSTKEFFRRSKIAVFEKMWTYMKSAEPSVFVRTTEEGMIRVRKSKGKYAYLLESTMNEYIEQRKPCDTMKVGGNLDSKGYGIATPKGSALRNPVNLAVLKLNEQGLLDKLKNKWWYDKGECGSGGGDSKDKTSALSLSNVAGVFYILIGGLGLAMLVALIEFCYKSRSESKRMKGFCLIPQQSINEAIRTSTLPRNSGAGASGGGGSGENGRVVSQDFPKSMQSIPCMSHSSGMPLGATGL
How it was run: (§2)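 Oocyte two-electrode voltage clamp at -40 mV holding. Test compound co-applied with agonist; response given as percent of the mean of control and recovery currents to agonist alone. Agonists: 100 µM glutamate (AMPA, kainate), 100 µM GABA (GABA receptors), 100 µM glycine (glycine receptor), 100 µM serotonin (5-HT3A), 9 µM ATP (P2X), 1 µM acetylcholine (nicotinic).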

Rattus norvegicus = species: Rattus norvegicus; assay: Negative allosteric modulation of rat GABAA rho expressed in Xenopus laevis oocytes assessed as inhibition of GABA-induced current response at 30 uM at -40 mV holding potential by two-electrode voltage clamp method relative to GABA alone; assay type: cell-based; how it was run: as §2
[8] = target: T3, Glycine receptor subunit alpha-1 (Rattus norvegicus) (UniProt P07727); assay: Negative allosteric modulation of rat glycine alpha1 expressed in Xenopus laevis oocytes assessed as inhibition of glycine-induced current response at 30 uM at -40 mV holding potential by two-electrode voltage clamp method relative to glycine alone; assay type: cell-based; how it was run: as §2
T3 sequence (whole entry): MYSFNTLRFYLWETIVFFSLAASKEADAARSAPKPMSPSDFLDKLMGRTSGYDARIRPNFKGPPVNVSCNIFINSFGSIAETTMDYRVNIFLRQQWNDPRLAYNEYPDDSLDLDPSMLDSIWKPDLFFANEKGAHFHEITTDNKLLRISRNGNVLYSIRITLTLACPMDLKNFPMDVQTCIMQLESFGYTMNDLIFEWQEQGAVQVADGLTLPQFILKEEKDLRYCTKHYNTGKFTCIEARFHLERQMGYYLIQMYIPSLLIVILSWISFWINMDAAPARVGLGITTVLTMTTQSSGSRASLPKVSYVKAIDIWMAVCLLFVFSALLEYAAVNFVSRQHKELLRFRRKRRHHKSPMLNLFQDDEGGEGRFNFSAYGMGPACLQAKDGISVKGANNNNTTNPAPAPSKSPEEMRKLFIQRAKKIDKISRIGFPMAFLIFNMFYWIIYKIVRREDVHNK

[9] = target: T4, 5-hydroxytryptamine receptor 3A (Rattus norvegicus) (UniProt P35563); assay: Negative allosteric modulation of rat 5HT3A expressed in Xenopus laevis oocytes assessed as inhibition of serotonin-induced current response at 30 uM at -40 mV holding potential by two-electrode voltage clamp method relative to serotonin alone; assay type: cell-based; how it was run: as §2
T4 sequence (whole entry): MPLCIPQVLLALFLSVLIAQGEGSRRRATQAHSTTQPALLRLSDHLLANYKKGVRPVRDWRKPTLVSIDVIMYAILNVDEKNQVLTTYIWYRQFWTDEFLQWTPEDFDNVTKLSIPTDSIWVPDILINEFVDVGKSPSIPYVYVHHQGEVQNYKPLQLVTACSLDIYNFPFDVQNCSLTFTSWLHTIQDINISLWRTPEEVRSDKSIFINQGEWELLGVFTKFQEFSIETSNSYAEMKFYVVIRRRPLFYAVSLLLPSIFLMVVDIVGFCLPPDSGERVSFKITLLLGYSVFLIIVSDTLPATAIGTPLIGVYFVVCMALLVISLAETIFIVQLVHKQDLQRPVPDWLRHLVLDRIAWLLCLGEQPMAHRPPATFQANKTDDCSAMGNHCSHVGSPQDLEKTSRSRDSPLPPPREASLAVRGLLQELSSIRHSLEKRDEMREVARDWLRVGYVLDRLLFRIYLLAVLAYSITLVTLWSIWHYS

[10] = target: CHRNA1/CHRNB1/CHRNG/CHRND (Rattus norvegicus) (UniProt P25109+P25108+P25110+P18916); assay: Negative allosteric modulation of rat alpha1betagammadelta nACHR expressed in Xenopus laevis oocytes assessed as inhibition of acetylcholine-induced current response at 30 uM at -40 mV holding potential by two-electrode voltage clamp method relative to acetylcholine alone; assay type: cell-based; how it was run: as §2
[11] = target: T1, Glutamate NMDA receptor; Grin1/Grin2c (Rattus norvegicus); assay: Negative allosteric modulation of recombinant rat GluN1/GluN2C expressed in Xenopus laevis oocytes assessed as inhibition of glutamate/glycine-induced current response at saturated concentration at -40 mV holding potential by two-electrode voltage clamp method relative to glutamate/glycine; assay type: cell-based
How it was run: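 Hill fit of the composite concentration-response curve in oocytes, with agonist 100 µM glutamate plus 30 µM glycine. Residual response in saturating compound is either fixed at 0 or fitted. 8-16 oocytes from 2-3 frogs.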

[12] = target: Glutamate NMDA receptor; Grin1/Grin2a (Rattus norvegicus) (UniProt P35439+Q00959); assay: Negative allosteric modulation of recombinant rat GluN1/GluN2A expressed in Xenopus laevis oocytes assessed as residual glutamate/glycine-induced current response at 30 uM at -40 mV holding potential by two-electrode voltage clamp method relative to glutamate/glycine

Question: `CCN(CC)C(=O)Oc1ccc(C(=O)Nc2cccc(CCNS(=O)(=O)c3ccccc3)c2)cc1` was tested. Which IC50 [1] did it give?
Answer: Its IC50 is 2.4 µM.

Question: And the residual activity [2]?
Answer: The residual activity was 9%.

Question: And the Ratio IC50 [3]?
Answer: Its Ratio IC50 is under 6.

Question: And the Ratio IC50 [4]?
Answer: Its Ratio IC50 is under 6.

Question: What about the residual activity [5] of the same compound?
Answer: The residual activity was 8.9 to 9%.

Question: And the IC50 [6]?
Answer: Its IC50 is 7.6 µM.

Question: And the inhibition [7]?
Answer: The inhibition was 79%.

Question: What about the inhibition (Rattus norvegicus) of the same compound?
Answer: The inhibition was 98%.

Question: What about the inhibition [8] of the same compound?
Answer: Its inhibition is 30%.

Question: And the inhibition [9]?
Answer: The inhibition was 20%.

Question: What about the inhibition [10] of the same compound?
Answer: The inhibition was 27%.

Question: What about the inhibition [11] of the same compound?
Answer: The inhibition was 0%.

Question: And the residual activity [12]?
Answer: The residual activity was 85%.
